Key:
Striatum [1] = assay: Drug uptake in Sprague-Dawley rat striatum assessed per cm'3 at 37 MBq, iv after 30 mins; type: ADME, organism-based; settings: in vivo, 0.5 h
In short: (§1)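 Baseline small-animal PET in one male Sprague–Dawley rat: 37 MBq (1 mCi) tracer injected, and full dynamic acquisition started at injection and ran 60 min. Images were reconstructed and coregistered with MRI. Striatal uptake was given as %ID per cm³ for the 15, 30 and 60 min time-frames.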

Striatum [2] = assay: Drug uptake in Sprague-Dawley rat striatum assessed as reduction of striatal binding potential at 37 MBq, iv treated 45 mins after DAT inhibitor GBR-12909 challenge measured after 30 mins; type: ADME, organism-based; set-up: scale not given: the % may be the effect or the level left; settings: in vivo, 0.5 h
In short: (§2)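 The same animal then received 1.5 mg/kg GBR12909 45 min before a second 37 MBq dose, followed by another 60 min scan. Striatal binding potential was read for the 15, 30 and 60 min time-frames, and the reduction was expressed in %.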

[3] = Ratio of drug uptake in striatum to cerebellum of Sprague-Dawley rat at 37 MBq, iv after 60 mins; type: ADME, organism-based; settings: in vivo, 1 h
In short: (§3)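 Male Sprague–Dawley rat, baseline small-animal PET. Tracer given at 37 MBq (1 mCi), specific activity 67 GBq/µmol. Full dynamic scan for 60 min, acquisition starting with tracer injection. Read-out is the striatum/cerebellum radioactivity-concentration ratio, taken at the 15, 30 and 60 min time frames.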

[4] = Ratio of drug uptake in striatum to cerebellum of Sprague-Dawley rat at 37 MBq, iv after 15 mins; type: ADME, organism-based; settings: in vivo, 0.25 h; in short: as §3
Striatum [5] = assay: Drug uptake in Sprague-Dawley rat striatum assessed per cm'3 at 37 MBq, iv after 4 mins; type: ADME, organism-based; settings: in vivo
Striatum [6] = assay: Drug uptake in Sprague-Dawley rat striatum assessed as reduction of striatal binding potential at 37 MBq, iv treated 45 mins after DAT inhibitor GBR-12909 challenge measured after 60 mins; type: ADME, organism-based; set-up: scale not given: the % may be the effect or the level left; settings: in vivo, 1 h; in short: as §2
Striatum [7] = assay: Drug uptake in Sprague-Dawley rat striatum assessed per cm'3 at 37 MBq, iv after 60 mins; type: ADME, organism-based; settings: in vivo, 1 h; in short: as §1
Striatum [8] = assay: Drug uptake in Sprague-Dawley rat striatum assessed per cm'3 at 37 MBq, iv treated 45 mins after DAT inhibitor GBR-12909 challenge measured after 60 mins; type: ADME, organism-based; settings: in vivo, 1 h
In short: (§4)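 This was the same rat after its baseline scan. It was pretreated with 1.5 mg/kg GBR12909 45 min before a second 37 MBq tracer injection, and dynamic PET acquisition ran 60 min from injection. Striatal uptake was given as %ID per cm³ for the 15, 30 and 60 min time-frames.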

Striatum [9] = assay: Drug uptake in Sprague-Dawley rat striatum assessed as reduction of striatal binding potential at 37 MBq, iv treated 45 mins after DAT inhibitor GBR-12909 challenge measured after 15 mins; type: ADME, organism-based; set-up: scale not given: the % may be the effect or the level left; settings: in vivo, 0.25 h; in short: as §2
[10] = Ratio of drug uptake in striatum to cerebellum of Sprague-Dawley rat at 37 MBq, iv after 30 mins; type: ADME, organism-based; settings: in vivo, 0.5 h; in short: as §3
[11] = Ratio of drug uptake in striatum to cerebellum of Sprague-Dawley rat at 37 MBq, iv treated 45 mins after DAT inhibitor GBR-12909 challenge measured after 15 mins; type: ADME, organism-based; settings: in vivo, 0.25 h
In short: (§5)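 Same male Sprague–Dawley rat, rescanned after baseline. GBR12909 1.5 mg/kg given 45 min before a second 37 MBq tracer dose. Dynamic acquisition for 60 min, started at injection. Read-out is the striatum/cerebellum radioactivity-concentration ratio at the 15, 30 and 60 min time frames.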

Striatum [12] = assay: Drug uptake in Sprague-Dawley rat striatum assessed per cm'3 at 37 MBq, iv after 15 mins; type: ADME, organism-based; settings: in vivo, 0.25 h; in short: as §1
[13] = Ratio of drug uptake in striatum to cerebellum of Sprague-Dawley rat at 37 MBq, iv treated 45 mins after DAT inhibitor GBR-12909 challenge measured after 60 mins; type: ADME, organism-based; settings: in vivo, 1 h; in short: as §5
Striatum [14] = assay: Drug uptake in Sprague-Dawley rat striatum assessed per cm'3 at 37 MBq, iv treated 45 mins after DAT inhibitor GBR-12909 challenge measured after 15 mins; type: ADME, organism-based; settings: in vivo, 0.25 h; in short: as §4
[15] = Ratio of drug uptake in striatum to cerebellum of Sprague-Dawley rat at 37 MBq, iv treated 45 mins after DAT inhibitor GBR-12909 challenge measured after 30 mins; type: ADME, organism-based; settings: in vivo, 0.5 h; in short: as §5
Striatum [16] = assay: Drug uptake in Sprague-Dawley rat striatum assessed per cm'3 at 37 MBq, iv treated 45 mins after DAT inhibitor GBR-12909 challenge measured after 30 mins; type: ADME, organism-based; settings: in vivo, 0.5 h; in short: as §4
[17] = target: Sodium-dependent dopamine transporter (Homo sapiens, UniProt Q01959); assay: Inhibition of human dopamine transporter
Sodium-dependent dopamine transporter, sequence (Q01959 whole entry): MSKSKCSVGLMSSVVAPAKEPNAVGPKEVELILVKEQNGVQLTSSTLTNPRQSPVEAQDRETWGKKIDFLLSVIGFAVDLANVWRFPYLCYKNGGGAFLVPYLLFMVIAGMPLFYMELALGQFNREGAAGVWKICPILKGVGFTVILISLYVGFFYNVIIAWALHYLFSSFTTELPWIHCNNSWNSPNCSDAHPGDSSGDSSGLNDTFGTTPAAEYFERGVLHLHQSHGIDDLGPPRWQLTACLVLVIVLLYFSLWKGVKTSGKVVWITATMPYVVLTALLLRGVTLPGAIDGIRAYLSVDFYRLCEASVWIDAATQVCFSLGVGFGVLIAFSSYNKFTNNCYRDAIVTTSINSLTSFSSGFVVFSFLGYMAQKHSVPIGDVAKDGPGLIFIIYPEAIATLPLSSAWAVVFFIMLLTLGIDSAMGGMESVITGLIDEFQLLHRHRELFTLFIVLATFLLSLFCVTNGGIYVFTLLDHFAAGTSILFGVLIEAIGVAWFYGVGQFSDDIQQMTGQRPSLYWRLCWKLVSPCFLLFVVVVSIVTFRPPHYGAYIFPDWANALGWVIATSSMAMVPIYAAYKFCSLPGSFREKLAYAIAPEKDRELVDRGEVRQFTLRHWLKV

Row | Structure (SMILES) | Activity (Striatum [1]) [%ID] | Activity (Striatum [2]) [%] | Ratio [3] | Ratio [4] | Drug uptake (Striatum [5]) [%] | Activity (Striatum [6]) [%] | Activity (Striatum [7]) [%ID] | Activity (Striatum [8]) [%ID] | Activity (Striatum [9]) [%] | Ratio [10] | Ratio [11] | Activity (Striatum [12]) [%ID] | Ratio [13] | Activity (Striatum [14]) [%ID] | Ratio [15] | Activity (Striatum [16]) [%ID] | IC50 [17] [nM]
1 | Cc1ccc([C@H]2C[C@@H]3CC[C@H]([C@H]2C(=O)O[11CH3])N3CC#CCF)cc1 | 2.1 | 41 | 5 | 2.4 | 2.22 | 57 | 2.1 | 1.2 | 32 | 3.6 | 1.25 | 2 | 1.61 | 2.1 | 1.67 | 1.6 | –
2 | COC(=O)[C@H]1[C@@H](c2ccc(C)cc2)C[C@@H]2CC[C@H]1N2CC#CCF | – | – | – | – | – | – | – | – | – | – | – | – | – | – | – | – | 3

Source: ChEMBL document CHEMBL1152377, “[(11)C]PR04.MZ, a promising DAT ligand for low concentration imaging: Synthesis, efficient (11)C-O-methylation and initial small animal PET studies” (Bioorg Med Chem Lett, 2009)
